Results of several laboratories.
Lines come from different studies, so protocols differ.
Observed: cell growth or viability

CN1CCC(NC(=O)c2ccc(-c3cc(C4CC4)c4oc5c(c4c3)CCN(C(=O)/C=C/c3ccc(N)nc3)C5)nn2)C(F)(F)C1 (stereo not shown) — IC50 (MIA PaCa-2; CCK-8; 72 h): 1900 nM
CCNCCCn1c2c(c3cc(OC)c(OC)cc3c1=O)C(=O)c1cc3c(nc1-2)OCO3 — IC50 (KMS-27; MTS; 72 h): 141 nM
Nc1ccc(/C=C/C(=O)N2CCc3c(oc4c(-c5ccc(F)cc5)cc(-c5ncc(C(=O)N6CCC(F)(F)CC6)cn5)cc34)C2)cn1 — IC50 (MIA PaCa-2; CCK-8; 72 h): 4460 nM
COc1ccc(-c2cc(C(=O)Nc3ccccc3)c3cc(-c4cc(C)ccc4F)ccc3n2)cc1 — IC50 (MIA PaCa-2; MTT; 48 h): > 50000 nM
CC1(C)CCC(c2ccc(Cl)cc2)=C(CN2CCN(c3ccc(C(=O)NS(=O)(=O)c4ccc(N[C@H](CCN5CCOCC5)CSc5ccccc5)c(S(=O)(=O)C(F)(F)F)c4)cc3)CC2)C1 — IC50 (human Platelet; MTS; 24 h): 6.4 nM
COc1cc2c3c(n(CCCNC(C)C)c(=O)c2cc1OC)-c1nc2c(cc1C3=O)OCO2 — IC50 (MOLT-4; MTS; 72 h): 19 nM
COc1ccc(-c2cc(C(=O)Nc3ccccc3)c3cc(-c4cc(Cl)ccc4F)ccc3n2)cc1 — IC50 (MIA PaCa-2; MTT; 48 h): > 50000 nM
C=C(F)C(=O)N1CCN(c2nc(OC[C@@H]3CCCN3C)nc3c2CCN(c2cccc4cccc(Cl)c24)C3)C[C@@H]1CC#N — IC50 (MIA PaCa-2; ATP luminescence): 56.5 nM
Nc1ccc(/C=C/C(=O)N2CCc3c(oc4c(-c5ccc(F)cc5)cc(-c5ccc(C(=O)N6CCC(F)(F)CC6)nn5)cc34)C2)cn1 — IC50 (MIA PaCa-2; CCK-8; 72 h): 230 nM
Cc1sc2c(c1C)C(c1ccc(Cl)cc1)=N[C@@H](CC(=O)NCCCCCCCCNC(=O)COc1cccc3c1C(=O)N(C1CCC(=O)NC1=O)C3=O)c1nnc(C)n1-2 (stereo partly shown) — IC50 (Jurkat; ATP luminescence; 72 h): 39 nM
COc1ccc(F)cc1-c1ccc2nc(-c3ccc(F)cc3)cc(C(=O)Nc3ccccc3)c2c1 — IC50 (MIA PaCa-2; MTT; 48 h): > 50000 nM
C=CC(=O)N1CCN(c2nc(=O)n(-c3c(C)ccnc3C(C)C)c3nc(-c4c(O)cccc4F)c(F)cc23)[C@@H](C)C1 — IC50 (SW837; ATP luminescence): 46.3 nM
Nc1ccc(/C=C/C(=O)N2CCc3c(oc4c(-c5ccc(F)cc5)cc(-c5cnc(C(=O)N6CCC(F)(F)CC6)nc5)cc34)C2)cn1 — IC50 (MIA PaCa-2; CCK-8; 72 h): 1360 nM
COc1cc2c3c(n(CCCNCCO)c(=O)c2cc1OC)-c1nc2c(cc1C3=O)OCO2 — IC50 (MOLT-4; MTS; 72 h): 12 nM
COc1ccc(-c2cc(C(=O)Nc3ccccc3)c3cc(-c4cnc(Cl)c(C)c4)ccc3n2)cc1 — IC50 (MIA PaCa-2; MTT; 48 h): > 50000 nM
COc1cc2c3c(n(CCCn4ccnc4)c(=O)c2cc1OC)-c1nc2c(cc1C3=O)OCO2 — IC50 (MOLT-4; MTS; 72 h): 43 nM
[NH2][Pt]([NH2])([Cl])[Cl] — IC50 (LNCaP; MTT; 72 h): 10200 nM
COc1ccc(-c2cc(C(=O)Nc3ccccc3)c3cc(-c4ccc(Cl)cc4)ccc3n2)cc1 — IC50 (MIA PaCa-2; MTT; 48 h): > 50000 nM
COc1cc2c3c(n(CCCN4CCOCC4)c(=O)c2cc1OC)-c1nc2c(cc1C3=O)OCO2 — IC50 (MOLT-4; MTS; 72 h): 113 nM
